# High-throughput results deposited in PubChem by several laboratories.
# Compounds with a hit are over-represented: about 3% of the library has one in this group of screens.
# HIF act: HIF pathway transcriptional activation. U2OS HRE-luciferase reporter, luminescence; normalized: DMSO 0%, desferrioxamine 100%. 300,000 tested, 0.32% active. activation, % at 7.5 µM (by protocol);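 active = mean activation of at least 10% of the iron chelator positive control signal, with at least half of replicates also reaching 10%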
# T cruzi inh: blocks replication of Trypanosoma cruzi. T. cruzi beta-gal in NIH3T3, luminescence, 90 h. inhibition, % (concentration not given with the values). 300,000 tested, 1.4% active. AID 1885;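 active = mean inhibition across valid replicates above about 55%, limit read from the data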;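 note: signal also drops with host cell toxicity which is not excluded here; higher percent means less beta-gal luminescence so fewer parasites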
#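 Read-out: Parasite load inhibition, % | Test system: Mouse NIH/3T3 fibroblasts infected with β-gal-expressing T. cruzi Tulahuen C4 | Amount: 5,000 cells/well | Medium: DMEM, 2% fetal bovine serum | Signal: GalScreen β-gal luminescence, detergent lysis, 60 min | Timing: 3 h attach, ≥90 h co-culture | Also added: Tulahuen C4 trypomastigotes, 5000/well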
# AI-2 QS mod: Vibrio harveyi AI-2 quorum sensing modulation; Vibrio harveyi JMH597 AI-2 luminescence/OD600 ratio, 9 h; stronger effect = lower value; strain lacks LuxN and CqsS sensors; 0 = neutral-control median; activity change, % at 7.5 µM; 300,000 tested, 0.4% active; in the data active = activity change below about -75%, passing the limit was not always enough;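 note: luminescence divided by OD600 gain over 9 h not by final OD600 alone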
# V-ATPase pHluor: alters yeast V-ATPase proton transport; 350,000 tested, 0.37% active; S. cerevisiae, pHLuorin cytosolic pH fluorescence; response, % at 10 µM; AID 504577; in the data active = response mostly above about 7.3%, no sharp cut-off; inactive = mostly below about 5.4%; note: actives read high
# NRP1-CendR mod: modulators of CendR peptide binding to human neuropilin-1; FAM-RPARPAR peptide binding to NRP-1, fluorescence polarization; inhibition, % at 25 µM; 360,000 tested, 0.85% active; AID 602438;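 active = inhibition or corrected inhibition above about 18%, plus a signal ratio from 0.5 to 1.5, limit read from the data, passing the limit was not always enough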
# Target sequence (O14786 whole entry, looked up): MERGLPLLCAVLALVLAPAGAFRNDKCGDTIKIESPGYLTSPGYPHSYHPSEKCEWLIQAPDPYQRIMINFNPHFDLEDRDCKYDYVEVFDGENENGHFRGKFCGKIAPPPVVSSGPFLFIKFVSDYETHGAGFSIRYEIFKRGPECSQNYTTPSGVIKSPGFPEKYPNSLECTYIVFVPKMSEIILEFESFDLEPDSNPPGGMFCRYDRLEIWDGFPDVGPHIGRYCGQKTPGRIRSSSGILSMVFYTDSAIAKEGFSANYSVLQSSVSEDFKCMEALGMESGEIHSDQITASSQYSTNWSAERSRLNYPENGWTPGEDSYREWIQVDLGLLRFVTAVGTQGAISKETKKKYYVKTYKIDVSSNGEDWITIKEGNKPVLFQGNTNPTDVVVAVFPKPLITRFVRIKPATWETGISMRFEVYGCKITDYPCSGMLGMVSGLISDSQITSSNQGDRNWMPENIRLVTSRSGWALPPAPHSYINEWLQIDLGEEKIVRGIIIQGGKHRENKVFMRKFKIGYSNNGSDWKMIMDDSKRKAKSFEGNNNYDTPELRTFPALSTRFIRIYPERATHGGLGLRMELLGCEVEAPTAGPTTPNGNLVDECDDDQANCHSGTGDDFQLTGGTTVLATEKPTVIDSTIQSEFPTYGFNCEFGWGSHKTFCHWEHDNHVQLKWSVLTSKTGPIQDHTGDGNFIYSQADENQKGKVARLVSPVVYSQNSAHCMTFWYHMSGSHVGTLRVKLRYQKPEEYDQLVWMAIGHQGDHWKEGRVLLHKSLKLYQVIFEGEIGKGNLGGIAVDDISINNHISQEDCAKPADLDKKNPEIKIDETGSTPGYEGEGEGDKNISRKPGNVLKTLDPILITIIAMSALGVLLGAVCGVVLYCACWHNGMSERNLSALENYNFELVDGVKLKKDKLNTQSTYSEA
# Yeast superoxide: caloric restriction mimetics inhibiting age-related superoxide in yeast. S. cerevisiae aged cells, superoxide DHE fluorescence; stronger effect = lower value. superoxide response (% of plate mean), % at 10 µM. 330,000 tested, 0.18% active;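 active = superoxide response under a set limit, about three screen SD below normal, cut at about 65% in these data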;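 note: yeast aged for seven days with compound at 30 °C before DHE staining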
# Hits are given with their value; i = inactive; ? = inconclusive; nt = no result given.
SMILES,HIF act,T cruzi inh,AI-2 QS mod,V-ATPase pHluor,NRP1-CendR mod,Yeast superoxide
CCC1=C(OC(=O)N(CC)CC)N2C(=O)OC(=NCc3ccccc3)[C@]2(C)[C@H]2C1=CC[C@H]1C(=O)N(CC)C(=O)[C@H]12,i,i,i,i,i,nt
COC(=O)c1ccc(N=NN2CCCCC2)cc1,i,i,i,i,i,i
CC(CCc1ccccc1)NC(=O)COC(=O)C1CCC(C(C)(C)C)CC1 (stereo unspecified),i,i,i,i,31.6,i
CCN(CC)c1ccc(NC2=C(Cl)C(=O)c3ccccc3C2=O)cc1,nt,nt,nt,i,36,i
CCOC(=O)c1c(NC(=O)Cc2ccccc2)sc2c1CCN(C)C2,i,55,i,i,i,i
CCC(=O)c1ccc(OCC(O)CNCCc2ccc(Cl)cc2)cc1 (stereo unspecified),i,i,i,i,i,i
COc1nc(OC)nc(N2CCC(NC(=O)C(Cc3ccc(C(C)C)cc3)NC(C)=O)CC2)n1 (stereo unspecified),i,i,i,i,i,i
c1ccc2c(c1)nc(NCc1ccc3c(c1)OCO3)n2CCN1CCOCC1,i,i,i,i,i,i
COc1ccc(CCNC(=O)CC(NC(=O)c2ccccc2Cl)c2ccccc2)cc1 (stereo unspecified),46,i,i,i,i,i
Cn1c2c(c(=O)n(C)c1=O)[C@@]1(C(=O)Nc3ccccc31)C(C#N)=C(N)O2,i,i,-92,i,i,i
Cc1occc1C(=O)NNC(=O)C1CCCCC1,i,i,i,i,i,i
CCOC(=O)[C@H](O)[C@@H](O)c1cccc([C@H](O)[C@@H](O)C(=O)OCC)c1,i,i,i,i,24,i
O=c1cc(-c2c(F)c(F)c(F)c(F)c2F)oc2c(F)c(F)c(F)c(F)c12,i,61,-78,nt,nt,i
Cc1ccc(S(=O)(=O)N2CCCC(C(=O)NC3=NCCS3)C2)cc1 (stereo unspecified),i,i,i,i,i,i
CC1(OC(=O)c2cccs2)C(=O)C=C2C=C(C3CC3)OC=C2C1=O (stereo unspecified),112,i,i,i,i,i
O=C(N/N=C\c1ccc2c(c1)OCO2)c1ccc(Cn2cc(Br)c([N+](=O)[O-])n2)o1,i,55.6,i,i,i,i
CC(C)C12CN3CC(C(C)C)(CN(C1)C3c1ccccc1O)C2=O (stereo unspecified),i,i,i,i,i,i
Cc1cc(S(=O)(=O)N2CCOCC2)ccc1OCC(=O)Nc1ccccc1C(F)(F)F,i,i,i,i,i,i
NC(=O)C1CCN(c2nc(-c3ccc(F)cc3)cs2)CC1,nt,nt,nt,i,i,i
NC(=O)C1CCN(c2nc(-c3ccccc3F)cs2)CC1,nt,nt,nt,i,25,i
COCc1nnc(NC(=O)c2cc(Cl)ccc2OC)s1,877,i,i,i,i,i
CCN(CC)c1ccc(NC(=O)c2nc3nc(C)cc(C(F)F)n3n2)cc1,i,i,i,i,i,i
COc1c(C)cc(NC(=O)c2ccc3c(c2)NC(=O)CO3)cc1C,i,i,i,i,i,i
N/C(=N\OC(=O)Cc1ccccc1)c1ccc(Br)cc1,i,i,i,i,i,i
COc1cc2c(-c3ccccc3)c(C)oc2cc1/C=N/NC(N)=S,i,89,i,i,i,i
SMILES,HIF act,T cruzi inh,AI-2 QS mod,V-ATPase pHluor,NRP1-CendR mod,Yeast superoxide
COc1ccccc1NS(=O)(=O)c1cc(NC(=O)C2CCC2)ccc1N1CCCCC1,i,57,i,i,i,i
C/C(=N\OCc1nc2ccccc2c(=O)n1/N=C/c1cc(C)cc([N+](=O)[O-])c1O)c1ccccc1,9.6,i,i,i,i,i
CCOc1cc(C)c(C(C)C)cc1S(=O)(=O)n1cnc(C)c1,i,55.3,i,i,i,i
O=C(OCc1ccc(Br)cc1)c1ccncc1,i,i,i,i,i,i
O=[N+]([O-])c1ccc(S(=O)(=O)NCC(c2cccnc2)N2CCc3ccccc32)cc1 (stereo unspecified),i,70,i,i,i,i
c1ccc(OCCOCCN2CCc3ccccc3C2)cc1,i,?,i,i,i,i
CCn1c(SCC(=O)NC2(C#N)CCCCC2)nc2ccccc2c1=O,i,i,i,i,i,i
Cc1[nH]c(=O)nc2c1CCC2,i,i,i,i,i,i
COc1cccc(CNc2ccc(N3CCCCC3)cc2)c1OC,nt,nt,nt,i,i,i
C/C(Cn1nnc([N+](=O)[O-])n1)=N\NC(=O)c1ccccc1Cl,i,56,i,i,i,i
O=C(N/N=C\c1ccc(F)cc1)c1ccc(Cn2cc(Br)c([N+](=O)[O-])n2)o1,i,61.4,i,i,i,i
O=C(O)c1ccccc1C(=O)Nc1cc(-c2ccccc2)[nH]n1,i,i,i,i,i,i
Cc1ccc(C(CNS(=O)(=O)c2ccc([N+](=O)[O-])cc2)N2CCN(C)CC2)cc1 (stereo unspecified),i,58,i,i,i,i
Cc1cccc(N(C)S(=O)(=O)c2ccc(-c3cc(C)no3)s2)c1,i,i,i,i,i,i
Cc1nc(S/C(=C/c2ccc(-c3ccc(C(=O)O)cc3)o2)C(=O)O)n[nH]1,i,i,i,i,i,i
COc1ccccc1C(=O)Nc1ccnn1C1CCN(Cc2cnc(N(C)C)s2)CC1,i,56,i,i,i,i
CCOc1ccc(-n2c(SCc3nc(-c4cccs4)no3)nnc2-c2ccncc2)cc1,i,64,i,i,i,i
Cc1[nH]c2c(ccc3ccccc32)c1C1C(CCN)C1(C)C (stereo unspecified),i,65,i,i,i,i
N#C/C(=C(/O)c1ccc([N+](=O)[O-])s1)c1nc2ccccc2[nH]1,i,55,i,i,i,i
O=[N+]([O-])c1ccc(S(=O)(=O)N2CCN(C3CCN(Cc4ccccc4)CC3)CC2)cc1,i,?,i,i,i,i
CC(C)n1ncc2c(C(=O)Nc3ccc(S(N)(=O)=O)cc3)cc(C3CC3)nc21,nt,nt,nt,i,46,i
Cc1ccc(S(=O)(=O)N2CCN(C(=O)CCC(=O)Nc3ccc(F)cc3F)CC2)cc1,nt,nt,nt,i,i,i
CC1CCN(CCCCOc2ccc([N+](=O)[O-])cc2)CC1,i,i,i,i,i,i
Cc1ccc(-c2nc(C)sc2CC(=O)NCc2ccco2)cc1,i,i,i,i,i,nt
Cc1oc2ccc(OCC(N)=O)cc2c1C(=O)OC(C)C,i,i,i,i,27.6,i
CCOC(=O)c1snc(-c2ccc(F)cc2)c1N,i,i,i,i,i,i
O=C(Nc1nc(-c2ccccc2)cs1)c1ccco1,i,i,i,i,i,i
Cc1cc(NS(=O)(=O)c2ccc(NC(=S)NC(=O)c3ccncc3)cc2)no1,i,i,i,i,i,i
Cc1ccc(S(=O)(=O)n2ccc3c(OCCOCCNCc4ccc(F)cc4)cccc32)cc1,i,55,i,i,i,i
CCCn1c(SCc2nc(-c3cccs3)no2)nnc1-c1ccncc1,i,i,i,i,i,i
